Assay [1] has as its target Superoxide dismutase [Cu-Zn] (Homo sapiens) (UniProt P00441). In words: Binding affinity to human GST-SOD1 expressed in Escherichia coli Rosetta at 100 uM in presence of human plasma by reverse phase HPLC analysis. The class given is cell-free. The method in brief: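 GST-SOD-1 fusion (final 75μM) added to 1 ml human blood plasma with compound at 100μM; shaken 60 rpm, 4°C, 24 h. Complex captured on glutathione-sepharose (4°C, 1 h), compound released with 5% TFA and quantified by C18 reverse-phase HPLC (40-100% acetonitrile/0.2% TFA gradient, 20 min). Buffer-only control taken as theoretical maximum for relative binding; GST tag alone as control.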

The species named for assay [2] is Homo sapiens. The assay is described as follows: Inhibition of human GST-SOD1 A4V and N53A mutant aggregation expressed in Escherichia coli Rosetta assessed as dimeric enzyme level at 75 uM by […]. Put shortly: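 Metal-free SOD-1 mutant prepared by dialysis against acetate pH 3.8/10mM EDTA, then pH 5.5/100mM NaCl; chelex-treated buffers, plastic tubes. Dimer purified on Superdex 75. Apoprotein 25μM preincubated with compound 75μM, 37°C, 15 min; aggregation started with 5mM EDTA at 37°C. Aliquots analysed by Superdex 200 gel filtration in TBS pH 7.4 (220/276 nm); dimer estimated from peak area.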

The species named for assay [3] is Homo sapiens. In words: Inhibition of human GST-SOD1 A4V mutant aggregation expressed in Escherichia coli Rosetta assessed as dimeric enzyme level at 20 uM […]. Put shortly: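 Metal-free SOD-1 A4V apoprotein (25μM) preincubated with increasing compound concentrations, 37°C, 15 min, then 5mM EDTA added and aggregation run 4 hrs at 37°C. Dimer measured by size exclusion chromatography peak area; percentage inhibition calculated against untreated A4V.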

The species entered for assay [4] is Homo sapiens. In words: Inhibition of human GST-SOD1 A4V mutant aggregation expressed in Escherichia coli Rosetta assessed as dimeric enzyme level at 75 uM by […].

Activity calls are given as the source filed them. The calls are words filed in the database; no cut-off is given here.

Sequence of Superoxide dismutase [Cu-Zn] (Homo sapiens) (P00441 whole entry, the tested form may be a part): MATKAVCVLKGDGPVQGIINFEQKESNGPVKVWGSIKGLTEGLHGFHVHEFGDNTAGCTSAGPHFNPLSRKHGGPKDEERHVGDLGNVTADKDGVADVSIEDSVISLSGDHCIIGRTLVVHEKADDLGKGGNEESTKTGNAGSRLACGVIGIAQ

`O=c1cc(Nc2ccc(Cl)cc2F)[nH]c(=O)[nH]1`: the outcome in assay [1] was inactive.

Turning to `O=c1[nH]nc(SCc2ccccc2)c(=O)[nH]1`, the result (in the assay listed under Homo sapiens [2]; in assay [1]) was inactive. The result in the assay filed under Homo sapiens [3] and in the assay listed under Homo sapiens [4] was Active.

As to `O=c1[nH]nc(SCc2c(F)cccc2Cl)c(=O)[nH]1`, the outcome in assay [1] was inactive. For the same compound, the outcome in the assay listed under Homo sapiens [4] was Active.

As to `O=c1[nH]cc(CSc2n[nH]c(=O)[nH]c2=O)c(=O)[nH]1`, the outcome in the assay listed under Homo sapiens [2] was inactive. Further, the result in the assay listed under Homo sapiens [3] was Active.

Take `O=c1[nH]nc(SCc2ccccc2Cl)c(=O)[nH]1`: in assay [1], the outcome was inactive. For the same compound, the result in the assay filed under Homo sapiens [4] was Active.

Consider `O=c1cc(Nc2ccc3ccccc3c2)[nH]c(=O)[nH]1`, for which, in assay [1], the outcome was inactive. The result in the assay filed under Homo sapiens [4] was Active.

Values taken from ChEMBL document CHEMBL1156978, “Improving binding specificity of pharmacological chaperones that target mutant superoxide dismutase-1 linked to familial amyotrophic lateral sclerosis using computational methods” (J Med Chem, 2010).
